Experimental findings from ChEMBL document CHEMBL1800030, “Synthesis and biological evaluation of anilino substituted pyrimidine linked pyrrolobenzodiazepines as potential anticancer agents” (Bioorg Med Chem Lett, 2010) are described below.

A short description of test [1]: Cytotoxicity against human DWD cells after 48 hrs by SRB assay. The class given is functional. The procedure, abridged: (§1)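 Cells from human breast, oral, ovary, colon, lung, prostate and cervix cancer lines were tested by sulforhodamine B assay. GI50 is 50% growth inhibition, given as mean ± SEM of three determinations. Activity cutoff was GI50 ≤10^-5 M. Adriamycin served as positive control.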

The next test concerns ZR-75-1. Description: Cytotoxicity against human ZR-75-1 cells after 48 hrs by SRB assay. In kind it is functional. The note with it: ZR-75-1, 48 h. The method in brief:
as §1

A further test has as its system MCF7. Put plainly: Cytotoxicity against human MCF7 cells after 48 hrs by SRB assay. In kind it is functional. The note with it: MCF7, 48 h. The procedure, abridged: as §1
A further test concerns PC-3. Description: Cytotoxicity against human PC3 cells after 48 hrs by SRB assay. The note with it: PC-3, 48 h. In kind it is functional. The procedure, abridged:
as §1

Test [2] relates to A-375. Description: Induction of apoptosis in human A375 cells assessed as PARP cleavage at 4 uM after 24 hrs by Western blot analysis.
Test [3] deals with A-375. Put plainly: Cell cycle arrest in human A375 cells assessed as accumulation at G2/M phase at 4 uM after 24 hrs by propidium iodide staining based FACS analysis (reference value: 17.65 to 23.26%). The class given is functional.
The test system of the next test is SiHa. Description: Cytotoxicity against human SiHa cells after 48 hrs by SRB assay. The class given is functional. The method in brief:
as §1

Test [4] concerns Nucleic Acid. Description: Binding affinity to calf thymus DNA assessed as change in melting temperature at compound to DNA molar ratio of 1:5 at pH 7 after 18 hrs at 37 degC by thermal denaturation assay. The class given is nucleic-acid assay. The settings on record: Bos taurus.
Another test relates to A549. Description: Cytotoxicity against human A549 cells after 48 hrs by SRB assay. The class given is functional. The settings on record: A549, 48 h. The procedure, abridged:
as §1

Test [5] has as its system Nucleic Acid. Description: Inhibition of BamH1-induced DNA cleavage activity in Escherichia coli pBR322 at 4 uM after 24 hrs by agarose gel electrophoresis. The class given is nucleic-acid assay. The method in brief: (§2)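 pBR322 plasmid DNA was incubated with compound at 2–32 µM and then digested with BamHI. Restriction-digestion inhibition was judged against cut (BamHI, no compound) and uncut vector lanes.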

Test [6] is described as follows: Cytotoxicity against human Gurav cells after 48 hrs by SRB assay. In kind it is functional. The method in brief: as §1
The next test relates to KB. Put plainly: Cytotoxicity against human KB cells after 48 hrs by SRB assay. The class given is functional. The method in brief:
as §1

For test [7], the system named is A-375. Description: Cytotoxicity against human A375 cells after 24 hrs by MTT assay. The class given is functional, cell-based. The note with it: A-375, 24 h. The procedure, abridged:
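MTT proliferation assay on A375 cells, with the IC50 derived from it.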

For test [8], the system named is A-375. Description: Cell cycle arrest in human A375 cells assessed as accumulation at S phase at 4 uM after 24 hrs by propidium iodide staining based FACS analysis (reference value: 12.04 to 15.67%). In kind it is functional.
Test [9] relates to A-375. Put plainly: Induction of mitochondrial dysfunction in human A375 cells assessed as increase in cytosolic cytochrome c level at 4 uM after 24 hrs by Western blot analysis. In kind it is functional, cell-based. The procedure, abridged:
(§3)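 A375 cells were treated at 4 µM for 24 h, then p53 or cytosolic cytochrome c levels were measured by Western blot. β-Actin served as loading control. Controls were untreated cells and untreated cells plus DMSO.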

Test [10] has as its system A-375. Description: Cell cycle arrest in human A375 cells assessed as accumulation at G0/G1 phase at 4 uM after 24 hrs by propidium iodide staining based FACS analysis (reference value: 64.7 to 66.26%). The class given is functional.
For test [11], the system named is A-375. Description: Cytotoxicity against human A375 cells assessed as cell viability at 4 uM after 24 hrs by real time cell analyzer. The note with it: A-375, 24 h, read-out: Activity. In kind it is functional. The method in brief: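 A375 cell viability was measured after exposure to compound at 4 µM, with percent viability reported.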
The test system of test [12] is A-375. Put plainly: Upregulation of p53 gene expression in human A375 cells at 4 uM after 24 hrs by Western blot analysis. In kind it is functional, cell-based. The procedure, abridged: as §3
For test [13], the system named is A-375. Put plainly: Induction of apoptosis in human A375 cells at 4 uM after 24 hrs by FACS analysis (reference value: 5.61%). The class given is functional.
The next test has as its system A2780. Description: Cytotoxicity against human A2780 cells after 48 hrs by SRB assay. The settings on record: A2780, 48 h. In kind it is functional. The method in brief:
as §1

A further test relates to COLO 205. Put plainly: Cytotoxicity against human COLO205 cells after 48 hrs by SRB assay. In kind it is functional. The settings on record: COLO 205, 48 h. The procedure, abridged: as §1
In a further test the test system is HOP-62. Put plainly: Cytotoxicity against human HOP62 cells after 48 hrs by SRB assay. In kind it is functional. The note with it: HOP-62, 48 h. The procedure, abridged: as §1
Test [14] concerns Nucleic Acid. Description: Inhibition of BamH1-induced DNA cleavage activity in Escherichia coli pBR322 at 16 uM after 24 hrs by agarose gel electrophoresis. The class given is nucleic-acid assay. The method in brief: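 RED100 restriction-digestion assay: pBR322 vector DNA incubated with compound at 2, 4, 8, 16 and 32 µM, then digested with BamHI. Lanes are compared with uncut vector and with vector cut by BamHI without compound. DNA binding is read as inhibition of BamHI cleavage.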

In test [15] the test system is Nucleic Acid. Description: Inhibition of BamH1-induced DNA cleavage activity in Escherichia coli pBR322 at 8 uM after 24 hrs by agarose gel electrophoresis. The class given is nucleic-acid assay. The method in brief:
as §2

Active and inactive are the calls of the source. A value given as a limit tells only on which side of the number the result lay.

Regarding `COc1cc2c(cc1OCCCCC(=O)Nc1ccc(C)c(Nc3nccc(-c4cccnc4)n3)c1)N=C[C@@H]1CCCN1C2=O`, the GI50 in test [1] worked out at 2.5 µM; in the test on ZR-75-1, 0.17 µM; with MCF7, 0.17 µM; with PC-3 it was 2.03 µM; in the test with SiHa it was 2.2 µM; with A549, 2.3 µM. Besides, the GI50 in [6] is less than 0.1 µM; in the test with KB it was 0.18 µM; in the test with A2780 it was 2.4 µM; in the test with COLO 205, 2.3 µM; in the test on HOP-62, 0.16 µM. Also, the result with A-375 [2], in the test with A-375 [9] and with A-375 [12] was Active. For the same molecule, the Activity is listed as 6.47% in the test on A-375 [3], 13.98% with A-375 [8], 80.98% in the test on A-375 [10] and 41.59% in the test on A-375 [13]. Moreover, in the test with Nucleic Acid [4], the ΔTm was 2.1 °C. Besides, the inhibition entry in the test with Nucleic Acid [5] was “inactive”. Further, the IC50 in the test with A-375 [7] amounted to 5.5 µM. In addition, the viability at 4 µM in the test with A-375 [11] amounted to 72%.

As to `COc1cc2c(cc1O)N=C[C@@H]1CCCN1C2=O`, the GI50 in the test with MCF7 stood at 0.17 µM; in the test with PC-3, 0.2 µM; with SiHa, 0.17 µM; in the test on A549 it was 0.16 µM; in [6] it was 0.16 µM; with KB it was 0.17 µM. In addition, the GI50 came out at 0.14 µM in the test on A2780, 0.11 µM in the test on COLO 205 and 0.15 µM in the test with HOP-62. Further, the ΔTm in the test with Nucleic Acid [4] is 0.7 °C. Moreover, the inhibition result with Nucleic Acid [14] is “Active”.

Take `Cc1ccc(NC(=O)c2ccc(CBr)cc2)cc1Nc1nccc(-c2cccnc2)n1`: the Activity with A-375 [3] is recorded as 21%; with A-375 [8], 11%; in the test with A-375 [10], 68%.

As for `COc1cc2c(cc1OCCCCC(=O)Nc1ccc(C)c(Nc3nccc(-c4cc(OC)c(OC)c(OC)c4)n3)c1)N=C[C@@H]1C[C@H](F)CN1C2=O`, the GI50 in test [1] is 0.18 µM; in the test with ZR-75-1, 2.7 µM; in the test with MCF7, 0.16 µM; in the test with PC-3, 0.17 µM; with SiHa, 1.8 µM; in the test with A549, 2.5 µM. Further, the GI50 in test [6] is 0.15 µM; in the test on KB, 0.17 µM; in the test with A2780 it was 0.18 µM; in the test on COLO 205 it was 2.1 µM; in the test with HOP-62, 0.12 µM. For the same molecule, the outcome in the test on A-375 [2], in the test on A-375 [9] and in the test on A-375 [12] was Active. The Activity with A-375 [3] worked out at 6.04%; in the test on A-375 [8] it was 17.19%; with A-375 [10], 76.76%; with A-375 [13], 36.15%. The ΔTm in the test on Nucleic Acid [4] is 2.5 °C. Also, in the test with Nucleic Acid [5], the inhibition result was “inactive”. This molecule had an IC50 in the test on A-375 [7] of 5.6 µM. Moreover, the viability at 4 µM in the test on A-375 [11] came to 64.9%.

Consider `COc1cc2c(cc1OCCCCC(=O)Nc1ccc(C)c(Nc3nccc(-c4cc(OC)c(OC)c(OC)c4)n3)c1)N=C[C@@H]1CCCN1C2=O`, for which the GI50 was determined as 1.8 µM in [1]; 2.6 µM in the test with ZR-75-1; 2 µM in the test on MCF7; 1.8 µM with PC-3; 1.8 µM with SiHa; 2.3 µM in the test with A549. The GI50 was 2 µM in test [6]; 0.17 µM with KB; 0.18 µM with A2780; 2.3 µM with COLO 205; 2.4 µM in the test with HOP-62. Moreover, the ΔTm in the test with Nucleic Acid [4] was determined as 1.4 °C.

On to `COc1cc2c(cc1OCc1ccc(C(=O)Nc3ccc(C)c(Nc4nccc(-c5cccnc5)n4)c3)cc1)N=C[C@@H]1C[C@H](F)CN1C2=O`, for which the GI50 is 0.14 µM in test [1]; 0.15 µM with ZR-75-1; less than 0.1 µM in the test with MCF7; 0.14 µM in the test with PC-3; 0.12 µM in the test on SiHa; 0.16 µM with A549. The GI50 in test [6] was 0.13 µM; with KB, 0.12 µM; in the test on A2780, 0.13 µM; in the test with COLO 205, less than 0.1 µM; with HOP-62 it was 0.15 µM. Also, the result with A-375 [2], in the test with A-375 [9] and in the test on A-375 [12] was Active. The Activity in the test on A-375 [3] is recorded as 0.16%; in the test with A-375 [8], 0.2%; with A-375 [10] it was 98.44%; with A-375 [13], 83.86%. For the same molecule, in the test with Nucleic Acid [4], the ΔTm stood at 7.1 °C. Besides, in the test with Nucleic Acid [5], the inhibition result is “inactive”. Also, in the test with Nucleic Acid [15], the inhibition result is “Active”. In the test with A-375 [7], the IC50 turned out to be 0.16 µM. The viability at 4 µM in the test with A-375 [11] is 33.7%.

On to `COc1cc2c(cc1OCc1ccc(C(=O)Nc3ccc(C)c(Nc4nccc(-c5cccnc5)n4)c3)cc1)N=C[C@@H]1CCCN1C2=O`, for which the GI50 amounted to 0.13 µM in test [1]; 0.16 µM with ZR-75-1; 0.14 µM in the test on MCF7; 0.15 µM in the test on PC-3; 0.17 µM with SiHa; 0.14 µM in the test on A549. Besides, the concentration for 50% growth inhibition (GI50) is less than 0.1 µM in [6]; 0.14 µM in the test on KB; 0.13 µM with A2780; 0.12 µM in the test on COLO 205; 0.17 µM in the test on HOP-62. For the same molecule, the result in the test with A-375 [2], in the test on A-375 [9] and in the test with A-375 [12] was Active. The Activity in the test on A-375 [3] came to 5.67%; in the test with A-375 [8] it was 13.55%; with A-375 [10], 80.98%; in the test with A-375 [13], 49.7%. In the test with Nucleic Acid [4], the ΔTm was 6.8 °C. In addition, in the test on Nucleic Acid [5], the inhibition entry was “inactive”. Further, the inhibition result in the test on Nucleic Acid [15] is “Active”. Also, the IC50 in the test with A-375 [7] amounted to 1.1 µM. For the same molecule, the viability at 4 µM in the test with A-375 [11] amounted to 48%.

In the case of `COc1cccc2c1C(=O)c1c(O)c3c(c(O)c1C2=O)C[C@@](O)(C(=O)CO)C[C@@H]3O[C@H]1C[C@H](N)[C@H](O)[C@H](C)O1` [DOXORUBICIN], the GI50 in test [1] was less than 0.1 µM; in the test on ZR-75-1, 0.13 µM; with MCF7 it was less than 0.1 µM; with PC-3 it was 0.17 µM; in the test with SiHa, 2.1 µM; in the test on A549, 0.15 µM. Further, the GI50 is 0.12 µM in test [6]; 0.11 µM in the test with KB; less than 0.1 µM with A2780; less than 0.1 µM with COLO 205; 0.14 µM in the test with HOP-62.
